# Measured values from different studies.
# Lines come from different studies, so protocols differ.
# Target: Inhibitor of nuclear factor kappa-B kinase subunit epsilon (IKBKE, Homo sapiens, UniProt Q14164)
# Residues used in one study (Q14164 1-716): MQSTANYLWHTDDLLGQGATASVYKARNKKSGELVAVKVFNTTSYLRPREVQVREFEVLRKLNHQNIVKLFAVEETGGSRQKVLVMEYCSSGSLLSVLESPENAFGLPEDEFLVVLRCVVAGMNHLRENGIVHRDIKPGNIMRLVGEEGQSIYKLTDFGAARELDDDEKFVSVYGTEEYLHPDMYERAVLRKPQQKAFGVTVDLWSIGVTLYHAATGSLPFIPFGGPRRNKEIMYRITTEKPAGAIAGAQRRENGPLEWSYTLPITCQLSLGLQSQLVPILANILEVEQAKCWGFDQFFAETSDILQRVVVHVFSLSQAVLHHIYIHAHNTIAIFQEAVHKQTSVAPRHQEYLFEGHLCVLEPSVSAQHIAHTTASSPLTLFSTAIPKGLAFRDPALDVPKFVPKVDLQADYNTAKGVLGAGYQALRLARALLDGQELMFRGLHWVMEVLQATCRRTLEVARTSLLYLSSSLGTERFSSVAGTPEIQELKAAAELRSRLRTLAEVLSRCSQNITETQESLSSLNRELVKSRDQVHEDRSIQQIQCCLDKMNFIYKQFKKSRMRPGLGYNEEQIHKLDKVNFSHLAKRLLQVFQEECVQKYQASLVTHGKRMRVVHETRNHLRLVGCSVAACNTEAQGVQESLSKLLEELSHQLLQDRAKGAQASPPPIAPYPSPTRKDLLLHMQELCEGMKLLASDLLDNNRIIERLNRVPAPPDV
Structure (SMILES),assay,setting,quantity,value
Nc1nc(Nc2ccc(S(N)(=O)=O)cc2)nn1C(=O)c1c(F)cccc1F,cell-free assay,0.5 µM,remaining signal,95.9%
O=C(N[C@H]1CCCCC/C=C\C2C[C@@]2(C(=O)O)NC(=O)[C@@H]2C[C@@H](Oc3ccncc3)CN2C1=O)OC1CCCC1 (stereo partly shown),"binding, competition with immobilised ligand",1 µM,remaining binding,100%
CCCS(=O)(=O)Nc1ccc(F)c(C(=O)c2c[nH]c3ncc(-c4ccc(Cl)cc4)cc23)c1F,"enzyme activity, inhibitor",1 µM,inhibition,< 10%
COc1cc(Nc2c(C#N)cnc3cc(OCCCN4CCN(C)CC4)c(OC)cc23)c(Cl)cc1Cl,cell-free assay,0.5 µM,remaining signal,75.4%
CC/C(=N\NC(=O)NCc1cccc(O)c1)c1ccc(O)c(C)c1O,"enzyme activity, inhibitor",0.1 µM,inhibition,-0.4%
Cc1nn(CC(F)(F)F)cc1Nc1nccc(NCCc2cnc[nH]2)n1,"enzyme activity, inhibitor, radiometric",1 µM,remaining activity,83%
CN1CCN(c2ccc3nc(-c4c(N)c5c(F)cccc5[nH]c4=O)[nH]c3c2)CC1,"enzyme activity, inhibitor",0.5 µM,activity vs control,42.9%
Cc1ccc(NC(=O)c2ccc(C)c(C(F)(F)F)c2)cc1C#Cc1nn(C2CCC(O)CC2)c2ncnc(N)c12 (stereo not shown),cell-free assay,10 µM,remaining signal,94%
NS(=O)(=O)c1ccc(CNc2nc(Nc3cccc(CN4CCOCC4)c3)ncc2C2CC2)cc1,"enzyme activity, inhibitor, radiometric",1 µM,remaining activity,43%
COc1cc(/C=C/C(=O)CC(=O)/C=C/c2ccc(O)c(OC)c2)ccc1O,"enzyme activity, inhibitor",1 µM,activity vs control,72%
C[C@H](c1cccc(C#N)c1)n1cc(Cl)cc(C(N)=O)c1=N,"cell-free assay, competition with immobilised ligand",1 µM,remaining binding,82%
COc1cc2ncnc(Nc3ccc(Oc4ccccc4)c(C)c3C)c2cc1OC,"enzyme activity, inhibitor",1 µM,inhibition,1%
Nc1c(C(=O)NCc2ccc(C(=O)NCCCC3CCCCC3)cc2)cnn1-c1ccccc1,"cell-free assay, competition with immobilised ligand",0.1 µM,remaining binding,100%
COc1ccc(COc2ccc(Cc3cnc(N)nc3N)cc2OC)cc1,cell-free assay,0.5 µM,remaining signal,96.7%
Cc1nn(CC(F)(F)F)cc1Nc1nccc(NCCCNC(=O)C2CCC2)n1,"enzyme activity, inhibitor, radiometric",1 µM,remaining activity,63%
C[C@@H]1CN(c2cc(-c3nn(C)c4ccc(OC5(C)CC5)cc34)ncn2)C[C@H](C)O1,"cell-free assay, competition with immobilised ligand",1 µM,remaining binding,65%
O=C(NCCCNc1ccnc(Nc2cccc(NC(=O)N3CCCC3)c2)n1)C1CCC1,"enzyme activity, inhibitor, radiometric",1 µM,remaining activity,33%
Cc1noc([C@H]2C[C@@H](c3ccc(C(F)(F)F)cc3)CN(C(=O)N3CCS(=O)(=O)C3)C2)n1,"cell-free assay, competition with immobilised ligand",1 µM,remaining binding,100%
Cc1nn(CC(F)(F)F)cc1Nc1ncc(C2CC2)c(NCc2ccc(S(N)(=O)=O)cc2)n1,"enzyme activity, inhibitor, radiometric",1 µM,remaining activity,43%
COc1cc(-c2cn(C3CCc4c(F)cccc4N(CC(F)(F)F)C3=O)nn2)ccc1-n1cnc(C)c1 (stereo not shown),"cell-free assay, competition with immobilised ligand",1 µM,remaining binding,100%
O=C(Nc1cccc(Nc2ncc(Br)c(NCCc3cnc[nH]3)n2)c1)N1CCCC1,"enzyme activity, inhibitor, radiometric",1 µM,remaining activity,44%
Cc1c(NC(=O)c2cc(C(N)=O)nc3cc(F)ccc23)c(C(F)(F)F)nn1Cc1ccc(C#N)cc1,"cell-free assay, competition with immobilised ligand",1 µM,remaining binding,75%
